These results are taken from PMC6427047 (Cell chemical biology, 2017).

One assay relates to 8 selected kinases. Kind of assay: Immunoblot validation of kinase degradation in MOLM-14 cells. Format: cell-based, Human. The following applies: pretreatment then 4-hour co-treatment with TL12-186. The method, boiled down: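 MOLM-14 cells were exposed to test compound for 4 h, then lysed. Lysates were cleared by max-speed centrifugation at 4°C for 10 min. Protein was quantified by BCA and normalized. Samples were mixed with LDS sample buffer containing fresh 10% 2-mercaptoethanol and immunoblotted for the target kinases.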
(A western blot detects proteins with antibodies after separation by electrophoresis.)

Assay [1] deals with WT and CRBN−/− MOLM-14 and MOLT-4 cells. As to the kind of experiment: 2-day proliferation assays, WT and CRBN−/− cells. Format: cell-based, Human. The following applies: CRBN−/− MOLM-14 and MOLT-4, 2-day.
The target of another assay is T1, FLT3 (Homo sapiens, UniProt P36888).
T1 sequence (P36888 610-943 limits assumed): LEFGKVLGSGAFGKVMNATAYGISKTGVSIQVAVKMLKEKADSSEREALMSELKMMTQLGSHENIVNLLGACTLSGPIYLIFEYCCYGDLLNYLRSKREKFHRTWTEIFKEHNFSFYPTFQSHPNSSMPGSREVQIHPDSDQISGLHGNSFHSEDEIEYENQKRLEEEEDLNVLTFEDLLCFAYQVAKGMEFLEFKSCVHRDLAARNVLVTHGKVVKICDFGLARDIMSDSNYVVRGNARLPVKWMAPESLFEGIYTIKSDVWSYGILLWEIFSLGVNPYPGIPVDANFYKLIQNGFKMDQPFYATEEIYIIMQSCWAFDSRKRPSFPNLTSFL
As to the kind of experiment: Immunoblot in MOLM-14 cells. Format: cell-based.

Turning to `NS(=O)(=O)OC[C@@H]1C[C@@H](n2ccc3c(N[C@H]4CCc5ccccc54)ncnc32)C[C@@H]1O` [MLN4924], in the assay on 8 selected kinases, the “effect of 4-hour pretreatment on TL12-186-induced kinase degradation” value (“effect of 4-hour pretreatment” for short) was “reverse the degradation effect of TL12-186”. As to `CC(C)S(=O)(=O)c1ccccc1Nc1nc(Nc2ccc(N3CCC(N4CCN(C)CC4)CC3)cc2)ncc1Cl` [TL13-87], the “inhibition of cellular proliferation in CRBN−/− cells” value in assay [1] is “more potent inhibition of cellular proliferation relative to the degrader molecules”.

Regarding `CC(C)C[C@H](NC(=O)[C@H](CCc1ccccc1)NC(=O)CN1CCOCC1)C(=O)N[C@@H](Cc1ccccc1)C(=O)N[C@@H](CC(C)C)C(=O)[C@@]1(C)CO1` [carfilzomib], the “effect of 4-hour pretreatment” value in the assay with 8 selected kinases is on record as “reverse the degradation effect of TL12-186”. As to `CCN(CC)CCCC(C)Nc1ccnc2cc(Cl)ccc12` (centres unmarked) [chloroquine], on FLT3, the “rescue of TL12-186-induced FLT3 degradation by autophagy inhibition” value is on record as “cannot significantly rescue the degradation of FLT3”.

Consider `Nc1cccc2c1C(=O)N(C1CCC(=O)NC1=O)C2=O` (centres unmarked) [pomalidomide], for which, in the assay with 8 selected kinases, the “effect of 4-hour pretreatment” value is on record as “reverse the degradation effect of TL12-186”.
